Screening data: PubChem, Johns Hopkins Ion Channel Center
MrgX1 ag: agonists of human MrgX1 receptor; Q96LB2; MrgX1-HEK293 cells, Fluo-4 calcium fluorescence, agonist mode; active compounds read high; B-score at 10 µM; 310,000 compounds, 0.44% hits; AID 588627;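 active means calcium response B-score plate-corrected fluorescence ratio at least 3 library SD, with starting fluorescence B-score inside 5 SD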
Target sequence (Q96LB2 whole entry, looked up): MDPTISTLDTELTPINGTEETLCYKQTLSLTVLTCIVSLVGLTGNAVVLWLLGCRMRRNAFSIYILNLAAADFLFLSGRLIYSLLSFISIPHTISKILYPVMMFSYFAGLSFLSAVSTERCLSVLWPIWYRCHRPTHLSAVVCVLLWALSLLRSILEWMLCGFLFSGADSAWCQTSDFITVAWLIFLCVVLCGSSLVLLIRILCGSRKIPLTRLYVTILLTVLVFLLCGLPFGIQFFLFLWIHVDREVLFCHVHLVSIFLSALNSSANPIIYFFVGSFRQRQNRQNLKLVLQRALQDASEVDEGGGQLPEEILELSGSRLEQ
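Material: HEK293 cells stably expressing human MrgX1 receptor | Quantity: 15,000 cells per well | Times: Cells plated overnight, dye loaded 0.5 h 37 °C, 0.5 h room temperature | Measured by: Kinetic Fluo-4 NW fluorescence of intracellular calcium | Control set: Positive and negative controls per plate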
RGS4 block: human RGS4 inhibition | HEK293 M3R/RGS4 inducible, Fluo-4 calcium flux; active compounds read high; triggered by carbachol at its EC20 | 310,000 compounds, 0.45% hits | AID 463165 | P49798 | B-score at 10 µM;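 active means B-score, a plate-corrected calcium signal, over three deviations above library mean, with baseline fluorescence within five deviations of library mean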;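 further: RGS4 expression induced by doxycycline in cells with stable M3 receptor; B-score is computed from the integrated fluorescence ratio over baseline after carbachol; higher B-score means a larger calcium signal and so more RGS4 inhibition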
Target sequence (P49798 whole entry, looked up): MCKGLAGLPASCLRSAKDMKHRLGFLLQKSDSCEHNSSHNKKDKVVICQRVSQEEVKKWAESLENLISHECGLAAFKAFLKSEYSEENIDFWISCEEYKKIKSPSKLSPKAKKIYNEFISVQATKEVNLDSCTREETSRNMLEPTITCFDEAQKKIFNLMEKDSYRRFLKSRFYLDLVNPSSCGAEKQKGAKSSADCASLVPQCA
MrgX1 antag: human MrgX1 receptor antagonism, primary screen | MRGX1-HEK293 calcium flux, Fluo-4, BAM8-22 antagonism; active compounds read low | B-score at 10 µM | AID 588676 | 310,000 compounds, 1.3% hits;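 active means calcium-response B-score plate-corrected more than 3 library SD below zero, starting fluorescence within 5 deviations, no agonist response on first addition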;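 further: peak minus trough fluorescence over baseline after final BAM8-22 challenge near maximal dose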
MrgX1 allo act: allosterically activates human MrgX1 receptor signaling; Q96LB2; MrgX1-HEK293, Fluo-4 calcium flux, FDSS; active compounds read high; B-score at 10 µM; 310,000 compounds, 0.63% hits;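 active means plate-corrected calcium response at least 3 library SD above typical, normal starting fluorescence, not activating the receptor alone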;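 further: compound read alongside a low EC10 to EC30 dose of BAM8-22 agonist; peak minus trough fluorescence over baseline measured at the second addition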
RGS4 pot: potentiators or activators of RGS4. HEK293 M3R/inducible RGS4, carbachol calcium flux Fluo4; active compounds read low. B-score at 10 µM. AID 463111. 310,000 compounds, 0.92% hits;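 active means B-score of the integrated calcium signal more than 4 SD below the library mean, with starting fluorescence not abnormally high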;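 further: negative B-score means reduced calcium response which marks RGS4 activation or potentiation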
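Assay system: Inducible-RGS4 HEK293 cells carrying M3 receptor | Schedule: Compound preincubation 20 min at room temperature before agonist | Signal: Kinetic calcium fluorescence imaging with Fluo4-AM dye, 2 µM | Read-out basis: B score from integrated fluorescence ratio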
Each line names hits and unclear results; the compound was inactive in the other large screens. This is a sample that favours compounds with a hit; in the whole collection about 3.5% have one here.

CCc1ccc(C2C(C#N)=C(N)SC(N)=C2C#N)cc1	MrgX1 antag -5.3
CN1C(=O)c2ccc(N3CCCC3)cc2C1=O	none
COc1ccc(CCNC(=O)Cn2c(=O)n(CCCC(=O)NCc3ccco3)c(=O)c3sccc32)cc1OC	MrgX1 allo act 6.44
N/C(=N\OC(=O)c1cccnc1)c1ccc(Cl)cc1Cl	MrgX1 antag -4.6
O=C(/C=C/c1ccco1)NC(=S)Nc1ccccc1	MrgX1 allo act 12.9
Cc1onc(-c2ccccc2)c1C(=O)NC(=S)NNC(=O)c1ccco1	MrgX1 ag 60
COc1ccc(Nc2nc(-c3ccccc3O)nc3ccccc23)cc1	RGS4 pot -7
NC(=O)C1=C[C@@H](c2csc3ccccc23)C[C@@H](OCCCCO)O1	none
COc1ccc2[nH]c(=O)c(CN(Cc3cccs3)C(=S)Nc3cccc(C)c3)cc2c1	none
CCOC(=O)CSc1nc(N)c(C#N)c(-c2ccc(OC)cc2)c1C#N	MrgX1 antag -5.8
NC(=O)c1ccc(Oc2ncc(C(F)(F)F)cc2Cl)cc1	none
CC(C)Oc1ccc(CNC2CCOC(C)(C)C2)cc1 (stereo not given)	none
CCCCC[C@H](O)/C=C/[C@H]1[C@H](O)CC(=O)[C@@H]1CCCCCCC(=O)O	MrgX1 ag 30, RGS4 block 6.4
Clc1ccc(CSc2ncn(-c3ccccc3)n2)cc1	RGS4 pot -7.2
FC(F)(F)c1cccc(Cc2noc(CN3CCC(c4ccncc4)CC3)n2)c1	none
CC(C)Oc1ccc(C(=O)OC(C)C(=O)NC2CCCCC2C)cc1 (stereo not given)	none
CCc1ccc2oc(C(=O)NCC(c3ccc(OC)cc3)N3CCCCC3)c(C)c2c1 (stereo not given)	RGS4 pot -8.1
COC(=O)/C(=C/Nc1ccccc1)[N+](=O)[O-]	none
CN(C(=S)Nc1ccc(SC(F)F)cc1)C(c1ccccc1)c1ccccc1	RGS4 pot -7.4
CC(=O)Nc1cccc(C(=O)/C=C/c2ccc(/C=C/C(=O)c3cccc(NC(C)=O)c3)cc2)c1	RGS4 block 4.75
CCOC(=O)c1ccc2ncc(C(=O)OCC)c(Nc3ccc(N4CCOCC4)cc3)c2c1	RGS4 pot -7.5
CCN1C(=O)/C(=C/C=C2\N(CC)c3cc(S(=O)(=O)N(C)C)ccc3N2c2ccccc2)SC1=S	MrgX1 ag 36.4
CCn1c(SCC(=O)c2ccc(Br)cc2)nnc1C(C)NC(=O)Cc1ccc(OC)cc1 (stereo not given)	none
Cc1nn(-c2ccccc2)c(C)c1NC(=O)COC(=O)CC(C)c1ccccc1 (stereo not given)	none
O/N=C/c1cc(Br)ccc1OCc1ccccc1F	MrgX1 antag -7.4
CCOC(=O)C1CCCN(C(=O)c2cccc([N+](=O)[O-])c2C)C1 (stereo not given)	none
COCCN(Cc1ccccc1)C(=O)c1cc(-c2ccc(OC)c(OC)c2)nc2ccccc12	RGS4 pot -8.7
N#C/C(=C/c1ccc(F)cc1)C(N)=S	MrgX1 ag 28
CCOC(=O)C1CCCN(C(c2ccccn2)c2c(C)[nH]c3ccccc23)C1 (stereo not given)	RGS4 pot -8.4
O=C(COC(=O)CCc1ccc(S(=O)(=O)N2CCOCC2)cc1)NCc1ccccc1Cl	none
O=C(CCCCCNc1nc(=S)[nH]c2ccccc12)NCCc1c[nH]c2ccccc12	none
CSc1cc(-c2ccccc2)n(C)c(=O)c1C#N	none
COc1ccc(S(=O)(=O)Nc2cc3c4c(c2)CCC(=O)N4CCC3)cc1C	none
COc1cc(OC)cc(C(=O)NNC(=O)NC2CCCCC2)c1	MrgX1 antag -7
Cc1ccc(NC(=O)C2CCCN(S(=O)(=O)c3ccc4[nH]c(=O)ccc4c3)C2)cc1C (stereo not given)	none
Cc1nn(CC(=O)Nc2ccc(C(C)C)cc2)c(C)c1[N+](=O)[O-]	MrgX1 antag -7.1
CCOc1cc(CNc2ccc3c(c2)CCC3)ccc1OC	none
O=C(c1ccco1)N1CCN(Cc2cc(=O)c(OCc3ccccc3)co2)CC1	MrgX1 antag -5.3
Cc1ccc2[nH]c(=O)c(C(c3nnnn3C3CCCC3)N(Cc3cccnc3)Cc3ccco3)cc2c1 (stereo not given)	none
COc1ccc(CSC(=N)N)cc1[N+](=O)[O-]	MrgX1 ag 39
C/C(=N\NC(=S)NCc1ccccc1)c1ccco1	MrgX1 allo act 8.1
CCN(CC)C(=O)CN(c1cc2c(cc1OC)oc1ccccc12)S(=O)(=O)c1ccccc1	MrgX1 antag -9.1 (no result: RGS4 block, RGS4 pot)
Cc1ccc(C)c(NC(=O)c2ccccc2O)c1	none
Cc1ccc(/C=C/C(=O)Nc2ccc(S(=O)(=O)Nc3ncccn3)cc2)cc1	none
CN(CC(=O)Nc1ccccc1Cl)CC(=O)Nc1ccccc1[N+](=O)[O-]	MrgX1 allo act 10
Cc1cc(C)cc(-n2c(C)cc(/C=N\NC(=O)COc3cccc4cccnc34)c2C)c1	RGS4 pot -8.7
Cc1cc(-n2c(C)cc(C(=O)CSc3nc4ccccc4c(=O)n3Cc3ccco3)c2C)no1	MrgX1 antag -6.3
CCCCCCSc1cc(-c2nc3cc(C)ccn3c2NCCCC)ccc1OC	none
c1ccc(OCCCCN2CCCCC2)cc1	none
CC(C)(C)N(Cc1ccccc1)C(=O)c1ccc(Cl)cc1[N+](=O)[O-]	RGS4 pot -10
Cc1cc(C)cc(N=Cc2[nH]c3ccc(Br)c(Cl)c3c2O)c1	MrgX1 ag 39
O=C(/C=C/c1ccc(Cl)cc1)NC1CC2CCC1C2 (stereo not given)	MrgX1 allo act 7.2
COC(=O)c1ccc(NC(=O)CSc2ccccn2)cc1	none
CCOC(=O)c1cnc2c(cnn2C)c1Oc1ccc(OC)cc1	none
CCCCOc1ccc(C(=O)NCC(=O)NC2CCC(C)CC2)cc1 (stereo not given)	none
C(=C1/CCCC2=C1Nc1ncnn1C2c1ccccc1)/c1ccccc1 (stereo not given)	MrgX1 antag -5, MrgX1 allo act 7.3
Cc1cccc([N+](=O)[O-])c1NC(=O)CN(Cc1ccccc1)Cc1ccccc1	RGS4 pot -8.6
CN(C)CCCN1c2ccccc2Sc2ccc(C(F)(F)F)cc21	RGS4 pot -8.3
COc1ccc(-n2cccc2/C=C/[N+](=O)[O-])cc1	MrgX1 ag 33
Cc1cccc(N2CCN(C(=O)c3ccoc3C)CC2)c1C	none
